Reference: ChEMBL document CHEMBL1124429, “Heterocyclic analogues of benzamide antiarrhythmic agents” (J Med Chem, 1989)
Calls of active or inactive are those of the source.

Legend:
Canis familiaris [1] = organism: Canis familiaris; assay: Percent change from control in the rate of rise of phase 0 of the action potential at 10 uM concentration on Canine Purkinje fibers.; design: species or system Canis lupus familiaris, Purkinje fiber; details: dog
Canis familiaris [2] = organism: Canis familiaris; assay: Maximum Percent change from control in the rate of rise of phase 0 of the action potential at 100 uM concentration on Canine Purkinje fibers.; assay type: Canis lupus familiaris, Purkinje fiber; details: dog, in vitro
Method in brief: (§1)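 Isolated canine Purkinje fibers were superfused with physiological saline gassed with 95% O2/5% CO2 (pH 7.35–7.40) at 36 ± 0.5 °C. Paced at 1.0 Hz with 2-ms pulses at twice diastolic threshold. After up to 1 h stabilization, compounds were tested over 10^-8 to 10^-3 M, 30 min per concentration, one compound per fiber, with vehicle controls. Intracellular microelectrodes (3 M KCl) recorded Vmax and APD95; maximum percent change from control is reported with its concentration.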

Canis familiaris [3] = organism: Canis familiaris; assay: Maximum percent change in conduction time (CT) at 10 uM concentration tested on Canine ventricular muscle fibre; assay type: functional, Canis lupus familiaris, Muscle tissue
Method in brief: (§2)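 Canine right ventricular papillary muscle strips were superfused at 36 ± 0.5 °C with saline gassed with 95% O2/5% CO2. Diastolic threshold was found with 2-ms stimuli at 4000 ms cycle length, then pacing at 4× threshold for 60 min equilibration. FRP was measured at 1000 ms cycle length by S1-S2 premature stimulus after every tenth S1. Conduction time came from a bipolar electrogram. Various compound concentrations were tested, one compound per strip, with vehicle controls. Percent change from control was taken at 10 µM, or the maximum change with its concentration; for N ≥ 3, mean with range.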

Canis familiaris [4] = organism: Canis familiaris; assay: Percent change from control in conduction time (CT) at 10 uM concentration tested on Canine ventricular muscle fibre.; M is minimal(<10% change in CT); assay type: functional; details: Canis lupus familiaris, Muscle tissue; method in brief: as §2
Canis familiaris [5] = organism: Canis familiaris; assay: Maximum percent change in repolarization at 100 uM concentration on Canine Purkinje fibers.; assay type: functional, Canis lupus familiaris, Purkinje fiber; method in brief: as §1
Canis familiaris [6] = organism: Canis familiaris; assay: Percent change in repolarization at 10 Purkinje fibers.; assay type: functional, Canis lupus familiaris, Purkinje fiber
Method in brief: (§3)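 Canine Purkinje fibers were held in oxygenated (95% O2–5% CO2) physiological saline, pH 7.35–7.40, at 36 ± 0.5 °C and paced at 1.0 Hz with 2-ms pulses at twice diastolic threshold. Intracellular microelectrodes (3 M KCl) recorded Vmax and APD95 simultaneously. After up to 1 h of stabilization, compounds were tested from 10^-8 to 10^-3 M with 30 min per concentration. One compound per fiber, with vehicle controls. For N ≥ 3, values are the mean with the range.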

Canis familiaris [7] = organism: Canis familiaris; assay: Maximum percent change in functional refractory period(FRP) of compound (30 uM) was tested on Canine ventricular muscle fibre.; design: species or system Canis lupus familiaris, Muscle tissue; method in brief: as §2
Canis familiaris [8] = organism: Canis familiaris; assay: Percent change from control in the functional refractory period (FRP) at 10 uM conc. on Canine ventricular muscle fibre.; design: species or system Canis lupus familiaris, Muscle tissue; method in brief: as §2
Cavia porcellus [9] = organism: Cavia porcellus; assay: Concentration of compound which gives a 20% decrease in contractile force was tested on papillary muscle of guinea pig, activity was expressed as EC-20.; assay type: functional; details: Muscle tissue
Method in brief: (§4)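 Contractile force measured in an isolated cardiac muscle preparation. Value is the concentration giving a 20% decrease in force of contraction. NR marks that this decrease was not reached. Values come from individual experiments; for N ≥ 3, the mean is given with the range.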

Canis familiaris [10] = organism: Canis familiaris; assay: Percent change from control in the rate of rise of phase 0 of the action potential at 10 uM concentration on Canine Purkinje fibers.; value ranges from -13 - -2; assay type: organism-based, Canis lupus familiaris, Purkinje fiber; details: dog, in vitro
Canis familiaris [11] = organism: Canis familiaris; assay: Maximum Percent change from control in the rate of rise of phase 0 of the action potential at 30 uM concentration on Canine Purkinje fibers.; design: species or system Canis lupus familiaris, Purkinje fiber; details: dog, in vitro; method in brief: as §1
Canis familiaris [12] = organism: Canis familiaris; assay: Maximum percent change in conduction time (CT) at 100 uM concentration tested on Canine ventricular muscle fibre; assay type: functional, Canis lupus familiaris, Muscle tissue; method in brief: as §2
Canis familiaris [13] = organism: Canis familiaris; assay: Maximum percent change in conduction time (CT) at 1 uM concentration tested on Canine ventricular muscle fibre; assay type: functional, Canis lupus familiaris, Muscle tissue; method in brief: as §2
Canis familiaris [14] = organism: Canis familiaris; assay: Percent change in conduction time (CT) at 10 uM concentration tested on Canine ventricular muscle fibre; value ranges from -14-6; assay type: functional, Canis lupus familiaris, Muscle tissue
Canis familiaris [15] = organism: Canis familiaris; assay: Maximum percent change in repolarization at 10 uM concentration on Canine Purkinje fibers.; assay type: functional, Canis lupus familiaris, Purkinje fiber; method in brief: as §1
Canis familiaris [16] = organism: Canis familiaris; assay: Maximum percent change in repolarization at 30 uM concentration on Canine Purkinje fibers.; assay type: functional, Canis lupus familiaris, Purkinje fiber; method in brief: as §1
Canis familiaris [17] = organism: Canis familiaris; assay: Percent change in repolarization at 10 Purkinje fibers.; value ranges from -5 - 5; assay type: functional, Canis lupus familiaris, Purkinje fiber; method in brief: as §3
Canis familiaris [18] = organism: Canis familiaris; assay: Percent change from control in the functional refractory period (FRP) at 10 uM conc. on Canine ventricular muscle fibre.; value ranges from -5-3; design: species or system Canis lupus familiaris, Muscle tissue; method in brief: as §2
Canis familiaris [19] = organism: Canis familiaris; assay: Maximum percent change in functional refractory period (FRP) at 100 uM on Canine ventricular muscle fibre.; value ranges from 5-18; design: species or system Canis lupus familiaris, Muscle tissue; method in brief: as §2
Cavia porcellus [20] = organism: Cavia porcellus; assay: Concentration of compound ( ) which gives a 20% decrease in contractile force was tested on papillary muscle of guinea pig, activity was expressed as EC-20.; assay type: functional; details: Muscle tissue; method in brief: as §4
Canis familiaris [21] = organism: Canis familiaris; assay: Percent change from control in the rate of rise of phase 0 of the action potential at 10 uM concentration on Canine Purkinje fibers.; value ranges from 0-2; design: species or system Canis lupus familiaris, Purkinje fiber; details: dog, in vitro
Canis familiaris [22] = organism: Canis familiaris; assay: The maximum Percent change from control in the rate of rise of phase 0 of the action potential at 100 uM concentration on Canine Purkinje fibers.; design: species or system Canis lupus familiaris, Purkinje fiber; details: dog; method in brief: as §3
Canis familiaris [23] = organism: Canis familiaris; assay: The maximum Percent change from control in the rate of rise of phase 0 of the action potential at 1 uM concentration on Canine Purkinje fibers.; design: species or system Canis lupus familiaris, Purkinje fiber; details: dog; method in brief: as §3
Canis familiaris [24] = organism: Canis familiaris; assay: The maximum percent change in action potential (Vmax ) at concentration observed (0.1 uM ) was tested on Canine Purkinje fibers.; design: species or system Canis lupus familiaris, Purkinje fiber; details: dog, in vitro; method in brief: as §3
Canis familiaris [25] = organism: Canis familiaris; assay: Maximum percent change in conduction time (CT) at 0.1 uM concentration tested on Canine ventricular muscle fibre; assay type: functional, Canis lupus familiaris, Muscle tissue; method in brief: as §2
Canis familiaris [26] = organism: Canis familiaris; assay: Percent change from control in conduction time (CT) at 10 uM concentration tested on Canine ventricular muscle fibre.; value ranges from -11.0-0; assay type: functional, Canis lupus familiaris, Muscle tissue; method in brief: as §2
Canis familiaris [27] = organism: Canis familiaris; assay: Maximum percent change in repolarization at 100 uM concentration on Canine Purkinje fibers.; value ranges from 14-20; assay type: functional, Canis lupus familiaris, Purkinje fiber; method in brief: as §1
Canis familiaris [28] = organism: Canis familiaris; assay: Percent change in repolarization at 10 Purkinje fibers; value ranges from -3.0-7.0.; assay type: functional, Canis lupus familiaris, Purkinje fiber; method in brief: as §3
Canis familiaris [29] = organism: Canis familiaris; assay: Maximum percent change in functional refractory period (FRP) at 10 uM on Canine ventricular muscle fibre.; design: species or system Canis lupus familiaris, Muscle tissue; method in brief: as §2
Canis familiaris [30] = organism: Canis familiaris; assay: Percent change from control in the functional refractory period (FRP) at 10 uM conc. on Canine ventricular muscle fibre.; value ranges from 11-23; design: species or system Canis lupus familiaris, Muscle tissue; method in brief: as §2
Canis familiaris [31] = organism: Canis familiaris; assay: Maximum percent change in functional refractory period (FRP) at 100 uM on Canine ventricular muscle fibre.; design: species or system Canis lupus familiaris, Muscle tissue; method in brief: as §2
Canis familiaris [32] = organism: Canis familiaris; assay: Maximum Percent change from control in the rate of rise of phase 0 of the action potential at 100 uM concentration on Canine Purkinje fibers.; details: dog, in vitro
Canis familiaris [33] = organism: Canis familiaris; assay: Percent change from control in the rate of rise of phase 0 of the action potential at 10 uM concentration on Canine Purkinje fibers.; value ranges from -36.0-1.0; design: species or system Canis lupus familiaris, Purkinje fiber; details: dog, in vitro
Canis familiaris [34] = organism: Canis familiaris; assay: Maximum percent change in repolarization at 0.1 uM concentration on Canine Purkinje fibers.; assay type: functional, Canis lupus familiaris, Purkinje fiber; method in brief: as §1
Canis familiaris [35] = organism: Canis familiaris; assay: Maximum percent change in repolarization at 1 uM concentration on Canine Purkinje fibers.; assay type: functional, Canis lupus familiaris, Purkinje fiber; method in brief: as §1
Canis familiaris [36] = organism: Canis familiaris; assay: Percent change in repolarization at 10 Purkinje fibers; value ranges from 3-4.; assay type: functional, Canis lupus familiaris, Purkinje fiber; method in brief: as §3
Canis familiaris [37] = organism: Canis familiaris; assay: Percent change in functional refractory period (FRP) at 10 uM on Canine ventricular muscle fibre.; design: species or system Canis lupus familiaris, Muscle tissue
Cavia porcellus [38] = organism: Cavia porcellus; assay: Concentration of compound which gives a 20% decrease in contractile force was tested from individual experiment on papillary muscle of guinea pig, activity was expressed as EC-20.; NR is not reached.; assay type: functional; details: Muscle tissue; method in brief: as §4

SMILES | Vmax (Canis familiaris [2]) [%] | Vmax (Canis familiaris [11]) [%] | CT (Canis familiaris [3]) [%] | CT (Canis familiaris [4]) | APD95 (Canis familiaris [5]) [%] | APD95 (Canis familiaris [6]) [%] | FRP (Canis familiaris [8]) [%] | EC20 (Cavia porcellus [9]) [µM] | CT (Canis familiaris [12]) [%] | CT (Canis familiaris [13]) [%] | APD95 (Canis familiaris [15]) [%] | FRP (Canis familiaris [31]) [%] | also measured
CCN(CC)CCNC(=O)c1c(C)[nH]c(C)c1C | -45 | – | -8 | Minimal | -5 | 2 | 1 | 30 | – | – | – | – | Vmax (Canis familiaris [1]; in vivo): -18%; FRP (Canis familiaris [7]): 6%
CCN(CC)CCNC(=O)c1ccc(NC(C)=O)cc1 [ACECAINIDE] | – | – | – | – | – | – | – | – | 6 | -9 | – | 31 | Vmax (Canis familiaris [21]): 1%; Vmax (Canis familiaris [22]): 5%; Vmax (Canis familiaris [23]): 2%; Vmax (Canis familiaris [24]): 6%; CT (Canis familiaris [25]): -11%; CT (Canis familiaris [26]): -9.7%; APD95 (Canis familiaris [27]): 16.3%; APD95 (Canis familiaris [28]): 3%; FRP (Canis familiaris [29]): 23%; FRP (Canis familiaris [30]): 16.8%
CCN(CC)CCNC(=O)c1cc(Cl)c(N)cc1OC [METOCLOPRAMIDE] | – | – | – | inactive | -17 | 1 | 17 | 10 | 17 | – | – | 33 | Vmax (Canis familiaris [1]; in vitro): -3%; Vmax (Canis familiaris [32]): -25%

Continued, in another order:

Vmax (Canis familiaris [2]) [%] | Vmax (Canis familiaris [11]) [%] | SMILES | CT (Canis familiaris [3]) [%] | CT (Canis familiaris [4]) | APD95 (Canis familiaris [5]) [%] | APD95 (Canis familiaris [6]) [%] | FRP (Canis familiaris [8]) [%] | EC20 (Cavia porcellus [9]) [µM] | CT (Canis familiaris [12]) [%] | CT (Canis familiaris [13]) [%] | APD95 (Canis familiaris [15]) [%] | FRP (Canis familiaris [31]) [%] | also measured
-35 | -19 | CCN(CC)CCNC(=O)c1cc2cccc(O)c2[nH]1 | -14 | – | -28 | – | – | – | 16 | -3 | 5 | – | Vmax (Canis familiaris [10]): -7%; CT (Canis familiaris [14]): -3.3%; APD95 (Canis familiaris [16]): -9%; APD95 (Canis familiaris [17]): 0.7%; FRP (Canis familiaris [18]): -1%; FRP (Canis familiaris [19]): 10%; EC20 (Cavia porcellus [20]): 30 µM
-37 | -14 | CCN(CC)CCCNC(=O)c1c(C)[nH]c(C)c1C | – | Minimal | – | – | – | – | – | -3 | 4 | 16 | Vmax (Canis familiaris [33]): -13%; APD95 (Canis familiaris [34]): 5%; APD95 (Canis familiaris [35]): 6%; APD95 (Canis familiaris [36]): 3.7%; FRP (Canis familiaris [37]): 4%; EC20 (Cavia porcellus [38]): Not reached
